According to ChEMBL document CHEMBL4622920, “Synthesis and evaluation of heterocycle structures as potential inhibitors of Mycobacterium tuberculosis UGM” (Bioorg Med Chem, 2020):
In brackets after ≈: the same amount, converted by molar mass. Activity calls are given as the source filed them. No cut-off for these calls is given here.

How the values were obtained:
[1] = tested on: Mycobacterium tuberculosis; assay: Displacement of UDP-fluorescein from non-reduced form of Mycobacterium tuberculosis UDP-galactopyranose mutase by fluorescence polarization assay relative to control; set-up: concentration or dose not given beside the values; settings: concentration not given here
Procedure, shortened: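 Single-point fluorescence polarization competition with inhibitor at 1 mM final. Non-reduced recombinant Mt UGM at 580 nM with 18 nM UDP-fluorescein probe. Read at room temperature in sodium phosphate buffer pH 7.0. Reported as percent inhibition; screening also done at 100 µM. Kd followed when inhibition at 1 mM exceeded 30%.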

[2] = Displacement of UDP-fluorescein from non-reduced form of Mycobacterium tuberculosis UDP-galactopyranose mutase by fluorescence polarization assay
Procedure, shortened: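 Recombinant Mt UGM (pET-29b construct) used dialysed and non-reduced at 580 nM. UDP-fluorescein probe at 18 nM. Inhibitors titrated over 0–1 mM. Kd derived from competitive fluorescence polarization. Probe affinity measured by enzyme dilutions in 50 mM sodium phosphate pH 7.0 at room temperature, in triplicate.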

[3] = tested on: Mycobacterium tuberculosis; assay: Antitubercular activity against Mycobacterium tuberculosis mc2 6230 assessed as inhibition of bacterial growth incubated for 7 days by broth dilution method; assay type: functional; settings: mc2 6230, 168 h
Procedure, shortened: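 Pantothenate-auxotrophic Mt mc²6230 grown in 7H9/OADC plus 109 µM pantothenic acid at 37°C without agitation. Broth microdilution started from culture at OD600 0.05. Twofold series covered 1.5–100 µg/ml. Plates were read after 7 days at 37°C. MIC is the lowest concentration with no visible turbidity change. Duplicates were run on three independent occasions.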

[4] = tested on: Mycobacterium tuberculosis; assay: Inhibition of reduced form of Mycobacterium tuberculosis UDP-galactopyranose mutase assessed as conversion of UDP-Galf to UDP-Galp at 0.5 mM using UDP-Galf as substrate compound incubated with enzyme at 5 mins after enzyme reduction with sodium dithionite by HPLC analysis relative to control
Procedure, shortened: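 Recombinant Mt UGM (60 nM) in 100 mM NaH₂PO₄ pH 7.4 at room temperature. Enzyme pre-incubated 5 min, then reduced with 12.5 mM sodium dithionite and incubated with or without inhibitor. UDP-α-Galf (25 µM final) added. Samples taken at five times and quenched in liquid N₂. Conversion to UDP-Galp quantified by C18 HPLC with UV detection at 262 nm.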

[5] = tested on: Mycobacterium tuberculosis; assay: Antitubercular activity against Mycobacterium tuberculosis mc2 6230 assessed as inhibition of bacterial growth at 30 ng/ml incubated for 7 days by broth dilution method; assay type: functional, organism-based
Procedure, shortened: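 Mt mc²6230 pantothenate auxotroph grown at 37°C static in 7H9 broth with OADC and 109 µM pantothenic acid. Log-phase culture diluted to OD600 0.05. Compound serially diluted 2-fold from a 10 mg/ml DMSO stock. Plates wrapped and incubated at 37°C for 7 days. Isoniazid served as positive control and DMSO as vehicle control. Growth was read visually as turbidity.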

| SMILES | inhibition [1] [%] | Kd [2] [µM] | other results |
| --- | --- | --- | --- |
| CC1=C(c2ccc(-c3ccccc3)cc2)C(=O)O/C1=C\C(C)C | 19.2 |  |  |
| COC(=O)c1[nH]c2cc3c(cc2c1I)OCO3 | 23.1 |  |  |
| CCCCC#C/C=C1\Cn2c(c(I)c3cc4c(cc32)OCO4)C(=O)O1 |  | 58.3 | MIC [3]: 3.1 µg/mL (≈ 6.9 µM); inhibition [4]: 60.2% |
| COC(=O)c1cc2ccccc2[nH]1 | 2 |  |  |
| C[N+](C)(C)CC(=O)N/N=C/c1ccc(O)c(O)c1 |  | 3 |  |
| O=C1O/C(=C/I)Cn2c1c(I)c1cc(F)ccc12 | 19.1 |  |  |
| COC(=O)c1[nH]c2ccccc2c1I | 11.5 |  |  |
| NNC(=O)c1ccncc1 |  |  | inhibition [5]: Active |
| CC1=C(Br)C(=O)O/C1=C\C(C)C | 7.3 |  |  |
| COc1ccc2cc(C3=C(C)/C(=C/C(C)C)OC3=O)ccc2c1 | 7.4 |  |  |
| CC1=C(c2ccc(F)cc2)C(=O)O/C1=C\C(C)C | 9 |  |  |
| CC1=C(c2ccncc2)C(=O)O/C1=C\C(C)C | 3 |  |  |
| C#CCn1c(C(=O)O)c(I)c2ccccc21 | 7.4 |  |  |
| O=C(O)C(Cc1ccc(I)cc1)NC1NC(c2ccc(Cl)c(Cl)c2)=CS1 (centres undefined) |  | 8 |  |
| O=c1ccn([C@@H]2O[C@H](COP(=O)(O)OP(=O)(O)O[C@H]3O[C@@H]([C@H](O)CO)C(F)(F)C3(F)F)[C@@H](O)[C@H]2O)c(=O)[nH]1 |  | 53 |  |
| CCCCC#C/C=C1\Cn2c(c(I)c3ccccc32)C(=O)O1 |  | 66 | MIC [3]: 6.2 µg/mL (≈ 15.3 µM); inhibition [4]: 72.9% |
| COC(=O)c1cn(Cc2ccccc2)c2ccccc12 | 5.1 |  |  |
| CCCCC#C/C=C1\Cn2c(c(I)c3cc(OC)ccc32)C(=O)O1 |  | 61.3 | MIC [3]: 50 µg/mL (≈ 115 µM); inhibition [4]: 95.5% |
| C/C(I)=C1/Cn2c(c(I)c3ccccc32)C(=O)O1 | 14.9 |  |  |
| O=C1O/C(=C(/I)c2ccccc2)Cn2c1c(I)c1ccccc12 | 22.8 |  |  |
| C#CCn1c(C(=O)OC)cc2cc(F)ccc21 | 0 |  |  |
| CC1=C(c2cc3ccccc3o2)C(=O)O/C1=C\C(C)C | 0 |  |  |
| O=C1O/C(=C/I)Cn2c1c(I)c1ccccc12 | 61.6 | 2000 |  |
| C#CCn1c(C(=O)O)c(I)c2cc3c(cc21)OCO3 | 46.2 | 220 |  |
| CC1=C(c2ccoc2)C(=O)O/C1=C\C(C)C | 5.2 |  |  |
| C#CCn1c(C(=O)O)c(I)c2cc(OC)ccc21 | 15 |  |  |
